According to ChEMBL document CHEMBL4311937, “Repositioning Salirasib as a new antimalarial agent” (Medchemcomm, 2019):
Active and inactive are the calls of the source. No cut-off for these calls is given here.

How the values were obtained:
Plasmodium falciparum [1] = test: Antimalarial activity against synchronized ring stage Plasmodium falciparum 3D7 transfected with nano-luciferase assessed as parasite growth inhibition after 72 hrs by Nano-Glo luciferase assay; format: functional, organism-based; settings: 3D7, 72 h
In short: (§1)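 Assays started at 1% ring stage and 2% hematocrit, with serial RPMI dilutions from 20 mM ethanol stocks. Cultures were lysed with an equal volume of 0.02% saponin buffer containing Nano-Glo substrate, and luminescence was read for 30 s. IC50 was fitted by variable-slope nonlinear regression; 3 experiments ×3 technical replicates.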

Plasmodium falciparum [2] = test: Antimalarial activity against synchronized ring stage Plasmodium falciparum 3D7 transfected with nano-luciferase assessed as parasite growth inhibition at 200 uM after 72 hrs by Nano-Glo luciferase assay; format: functional, organism-based
Vero = test: Cytotoxicity against African green monkey Vero cells after 72 hrs by MTT assay; format: cell-based; settings: Chlorocebus sabaeus
In short: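 Vero cells in DMEM with 10% FBS and penicillin/streptomycin, 37 °C, 5% CO₂, seeded at 3000 cells/well. Compounds came from 27 or 25 mM DMSO stocks diluted in medium, with matching DMSO controls. After 72 h, cells got 0.5 mg/mL MTT for 4 h at 37 °C; formazan was dissolved in DMSO and absorbance read at 562 nm.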

[3] = Selectivity index, ratio of IC50 for African green monkey Vero cells to IC50 for synchronized ring stage Plasmodium falciparum 3D7 transfected with nano-luciferase; format: toxicity; settings: read-out: Ratio IC50
Erythrocyte [4] = test: Hemolytic activity in erythrocytes (unknown origin) at 100 uM; format: ADME, cell-based
Erythrocyte [5] = test: Hemolytic activity in erythrocytes (unknown origin) at 200 uM; format: ADME, cell-based
Plasmodium falciparum [6] = test: Antimalarial activity against synchronized ring stage Plasmodium falciparum 3D7 transfected with nano-luciferase assessed as parasite growth inhibition after 48 hrs by Nano-Glo luciferase assay; format: functional, organism-based; settings: 3D7, 48 h
In short: as §1, with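 “nLuc-exporting transfected 3D7 rings were sorbitol-synchronized and cultured in RPMI-1640/0.5% Albumax I under 5% CO₂/5% O₂/90% N₂. Assays” for “Assays”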

Plasmodium falciparum [7] = test: Antimalarial activity against synchronized ring stage Plasmodium falciparum 3D7 assessed as parasite growth inhibition measured after 24 to 96 hrs; format: functional, organism-based; settings: in the assay text read “24 to 72 hrs” for “24 to 96 hrs”
In short: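 Sorbitol-synchronized 3D7 rings grown in RPMI-1640 with 0.5% Albumax I under 5% CO₂/5% O₂/90% N₂. Started at 1% ring stage, 2% hematocrit, with serial dilutions in RPMI from 20 mM ethanol stocks, plus ethanol solvent controls. Followed up to 72 h. Growth was read by SYBR Green I lysis-buffer staining (485/520 nm) and confirmed by Giemsa smears. IC50 came from variable-slope nonlinear regression; 3 experiments ×3 technical replicates.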

| Compound | IC50 (Plasmodium falciparum [1]) | Activity (Plasmodium falciparum [2]) | further results |
| --- | --- | --- | --- |
| CC(C)=CCC/C(C)=C/Cn1cc(CSc2ccccc2C(=O)O)nn1 | > 200 µM | Active | – |
| CCCCCCCCSc1ccccc1C(=O)O | > 200 µM | Active | – |
| C/C(=C\Cn1cc(CSc2ccccc2C(=O)O)nn1)CCCC(C)CCCC(C)CCCC(C)C (centres undefined) | 9.75 µM | Active | IC50 (Vero): 34 µM; selectivity ratio [3]: 3.67; Activity (Erythrocyte [4]): Non-Toxic; Activity (Erythrocyte [5]): Toxic |
| O=C(O)c1ccccc1SCc1cn(Cc2ccccc2)nn1 | > 200 µM | Active | – |
| CC(C)=CCC/C(C)=C/CC/C(C)=C/Cn1cc(CSc2ccccc2C(=O)O)nn1 | 26 µM | Active | IC50 (Vero): > 200 µM; selectivity ratio [3]: > 7.7 |
| CCCCCCCCCCCCCn1cc(CSc2ccccc2C(=O)O)nn1 | 19.8 µM | Active | IC50 (Vero): 59 µM; selectivity ratio [3]: 2.99 |
| CC(C)=CCn1cc(CSc2ccccc2C(=O)O)nn1 | > 200 µM | Active | – |
| CC(C)=CCC/C(C)=C/CSc1ccccc1C(=O)O | > 200 µM | Active | – |
| C[C@H]1[C@H](OC(=O)CCC(=O)O)O[C@@H]2O[C@@]3(C)CC[C@H]4[C@H](C)CC[C@@H]1[C@@]24OO3 [ARTESUNATE] | – | – | IC50 (Plasmodium falciparum [6]): 1.64 to 1.74 nM |
| C/C(=C\CSc1ccccc1C(=O)O)CCCC(C)CCCC(C)CCCC(C)C (centres undefined) | 13.4 µM | Active | IC50 (Vero): 52 µM; selectivity ratio [3]: 3.87 |
| C#CCSc1ccccc1C(=O)O | > 200 µM | Active | – |
| CCCCCCCCn1cc(CSc2ccccc2C(=O)O)nn1 | > 200 µM | Active | – |
| O=C(O)c1ccccc1SCc1cn(C/C=C/c2ccccc2)nn1 | 65.3 µM | Active | IC50 (Vero): > 200 µM; selectivity ratio [3]: > 3.06 |
| CCOC(=O)Cn1cc(CSc2ccccc2C(=O)O)nn1 | > 200 µM | Active | – |
| CCCCCCCCCCSc1ccccc1C(=O)O | > 200 µM | Active | – |
| CCCCCCCCCCn1cc(CSc2ccccc2C(=O)O)nn1 | > 200 µM | Active | – |
| CC(C)=CCSc1ccccc1C(=O)O | > 200 µM | Active | – |
| CC(C)=CCC/C(C)=C/CC/C(C)=C/CSc1ccccc1C(=O)O [SALIRASIB] | 20.3 µM | Active | IC50 (Vero): 210 µM; IC50 (Plasmodium falciparum [7]): 14 µM; selectivity ratio [3]: 10.3 |
| O=C(O)c1ccccc1SC/C=C/c1ccccc1 | > 200 µM | Active | – |
| CCOC(=O)CCn1cc(CSc2ccccc2C(=O)O)nn1 | > 200 µM | Active | – |
| O=C(O)c1ccccc1SCc1cn(CCCc2ccccc2)nn1 | > 200 µM | Active | – |
| CCOC(=O)CCSc1ccccc1C(=O)O | > 200 µM | Active | – |
| O=C(O)c1ccccc1SC1CCCCC1 | > 200 µM | Active | – |
| O=C(O)c1ccccc1SCc1cn(CCc2ccccc2)nn1 | > 200 µM | Active | – |
| O=C(O)c1ccccc1SCc1cn(Cc2ccc3ccccc3c2)nn1 | 20.5 µM | Active | IC50 (Vero): 143 µM; selectivity ratio [3]: 6.95 |
| CCCCCCCCCCCCCCCCn1cc(CSc2ccccc2C(=O)O)nn1 | 14.4 µM | Active | IC50 (Vero): 27 µM; selectivity ratio [3]: 1.86; Activity (Erythrocyte [4]): Non-Toxic; Activity (Erythrocyte [5]): Toxic |
| O=C(O)c1ccccc1SCc1cn(C2CCCCC2)nn1 | > 200 µM | Active | – |
